Test results from ChEMBL document CHEMBL2390926, “Identification of novel FLT3 kinase inhibitors” (Eur J Med Chem, 2013).
The source made the active and inactive calls. The rule behind the calls is not given here.

Assays:
[1] = target: T1, Receptor-type tyrosine-protein kinase FLT3 (Mus musculus) (UniProt Q00342); test: Inhibition of FLT3 phosphorylation in mouse Ba/F3 cells transfected with FLT3-ITD at 50 nM after 90 mins by Western blot analysis; assay type: cell-based; details: BaF3
T1 sequence (whole entry): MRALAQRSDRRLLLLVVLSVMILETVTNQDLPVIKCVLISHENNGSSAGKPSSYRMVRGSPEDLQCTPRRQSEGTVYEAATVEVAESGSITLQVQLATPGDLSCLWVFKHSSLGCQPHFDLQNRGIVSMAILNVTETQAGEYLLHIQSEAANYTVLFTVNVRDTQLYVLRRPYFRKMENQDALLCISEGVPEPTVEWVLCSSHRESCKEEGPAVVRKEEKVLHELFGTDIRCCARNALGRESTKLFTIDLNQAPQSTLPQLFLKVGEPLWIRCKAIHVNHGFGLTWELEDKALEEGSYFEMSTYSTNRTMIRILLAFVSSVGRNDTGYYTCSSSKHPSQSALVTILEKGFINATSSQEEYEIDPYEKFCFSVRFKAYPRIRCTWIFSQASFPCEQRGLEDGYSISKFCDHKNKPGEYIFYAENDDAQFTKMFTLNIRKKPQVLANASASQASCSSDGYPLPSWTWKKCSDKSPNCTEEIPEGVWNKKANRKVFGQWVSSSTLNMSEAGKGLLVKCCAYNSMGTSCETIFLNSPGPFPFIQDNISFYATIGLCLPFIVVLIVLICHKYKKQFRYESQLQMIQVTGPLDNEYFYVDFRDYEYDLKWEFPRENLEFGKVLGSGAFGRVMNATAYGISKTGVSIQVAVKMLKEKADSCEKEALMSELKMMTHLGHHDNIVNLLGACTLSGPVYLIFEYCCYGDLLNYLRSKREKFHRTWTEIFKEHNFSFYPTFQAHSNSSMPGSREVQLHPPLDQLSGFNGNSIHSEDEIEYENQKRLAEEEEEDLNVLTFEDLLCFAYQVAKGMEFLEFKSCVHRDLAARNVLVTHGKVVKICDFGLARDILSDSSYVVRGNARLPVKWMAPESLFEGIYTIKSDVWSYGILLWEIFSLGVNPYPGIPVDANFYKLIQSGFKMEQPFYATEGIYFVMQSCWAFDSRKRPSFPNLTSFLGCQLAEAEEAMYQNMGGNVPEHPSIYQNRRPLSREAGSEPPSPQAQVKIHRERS
In short: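 Ba/F3-FLT3-ITD cells were treated for 90 min with increasing doses. They were lysed in buffer with 1 mM NaVO4 and protease inhibitors, then reduced and run on Bis-Tris 4–12% gels for Western blot. Phospho-FLT3 and phospho-STAT5 were detected, with total FLT3 and STAT5 as loading controls.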

MOLM-13 = test: Cytotoxicity against human MOLM13 cells after 24 hrs by plate reader analysis; assay type: functional, cell-based; details: MOLM-13, 24 h
In short: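 Cells in RPMI 1640 with 10% FBS at 37 °C and 5% CO2 were seeded at 100,000 cells/ml. They were treated for 24 h at 8 concentrations (50–6400 nM), each in triplicate, with DMSO as negative control. Viable cells were measured by ATP-lite luminescence, and EC50 was taken from dose–response curves.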

inhibition [1]: Active
Structure (SMILES): COc1ccc(C(=O)Nc2cc(-c3ccccc3)[nH]n2)cc1
EC50 (MOLM-13): 0.292 µM
